A short description of data set [1]: folding enthalpy; higher = less favourable; fluorescence melt of hairpins on a sequencing array, two-state fit. The following applies: sodium 0.088 M. Summed up:
(§1)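 On a sequenced MiSeq flow cell, library hairpins with annealed Cy3 and quencher oligos were imaged for Cy3 fluorescence in 2.5 °C steps up to 60 °C, in 50 mM Na-HEPES pH 8.0, 25 mM NaCl. Normalisation used pre-quench Cy3 and control constructs. Bootstrapped two-state fits gave melting temperature and folding enthalpy, combined by inverse variance across four replicates and with fitted temperatures raised by 9.35 °C to match UV melts.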

Data set [2] can be described thus: melting temperature; fluorescence melt of hairpins on a sequencing array, two-state fit, raised by 9.35 °C to match UV melts. As to conditions: sodium 0.088 M. In short, it runs like this:
as §1

For the sequence GTTAGGGAAACCTAAC ((((((....)))))), the folding enthalpy in data set [1] is -30.8 kcal/mol. In addition, the Tm in data set [2] worked out at 48.4 °C.

Take GTTAGGGGAAACCCTGAC ((.((((....)))).)): the folding enthalpy in data set [1] is -28.4 kcal/mol. In addition, the Tm in data set [2] is 45.6 °C.

As for GTTAGGGGAAACCTTAAC ((((.((....)).)))), the folding enthalpy in data set [1] was -22.3 kcal/mol. For the same sequence, the Tm in data set [2] is 33.4 °C.

On to GTTAGTGAAAACTAAC ((((((....)))))), for which, in data set [1], the folding enthalpy is -33.4 kcal/mol. For the same sequence, the Tm in data set [2] came to 49.3 °C.

Consider GTTAGTGGAAACACTAGC (.(((((....))))).), for which the folding enthalpy in data set [1] was -21.1 kcal/mol. The Tm in data set [2] came out at 40 °C.

As for GTTAGTGGAAACACTGAC ((.((((....)))).)), the folding enthalpy in data set [1] was -24.2 kcal/mol. Moreover, the Tm in data set [2] worked out at 44.7 °C.

As for GTTATACGAAAGTACAAC (((.(((....))).))), the folding enthalpy in data set [1] is -17.4 kcal/mol. In data set [2], the Tm is 33.2 °C.

GTTATCACGAAAGTGAAC (((..(((....)))))): the folding enthalpy in data set [1] is -10.2 kcal/mol. Further, the Tm in data set [2] came to 28.5 °C.

As for GTTATCGGAAACGATGAC ((.((((....)))).)), the folding enthalpy in data set [1] is -25.2 kcal/mol. Also, the Tm in data set [2] was 47.1 °C.

As to GTTATGGGAAACCACAAC (((.(((....))).))), the folding enthalpy in data set [1] was -14.9 kcal/mol. Moreover, the Tm in data set [2] came to 29.2 °C.

GTTATGGGAAACCGTAAC ((((.((....)).)))): in data set [1], the folding enthalpy is -33.2 kcal/mol. The Tm in data set [2] is 44.2 °C.

As for GTTCAAGGAAACTTGGAC ((.((((....)))).)), the folding enthalpy in data set [1] is -20.7 kcal/mol. For the same sequence, the Tm in data set [2] worked out at 43.7 °C.

For the sequence GTTCACACGAAAGTGAAC (((..(((....)))))), the folding enthalpy in data set [1] is -23.8 kcal/mol. The Tm in data set [2] was determined as 49.2 °C.

As for GTTCACGAAAGTGTCAAC ((((((....)))..))), the folding enthalpy in data set [1] is -10.7 kcal/mol. Further, the Tm in data set [2] is 28.6 °C.

For the sequence GTTCACGGAAACGTGAGC (.(((((....))))).), in data set [1], the folding enthalpy is -22.2 kcal/mol. Moreover, the Tm in data set [2] turned out to be 52.1 °C.

As for GTTCAGGGAAACCTGAAC (((((((....))))))), the folding enthalpy in data set [1] is -43.2 kcal/mol. Further, the Tm in data set [2] is 60.4 °C.

Take GTTCATGGAAACATGGAC ((.((((....)))).)): the folding enthalpy in data set [1] is -27.7 kcal/mol. Besides, in data set [2], the Tm was 46.3 °C.

For GTTCCACGAAAGTGAAC (((.(((....)))))), the folding enthalpy in data set [1] is -17.7 kcal/mol. Also, the Tm in data set [2] came out at 41.8 °C.

As for GTTCCACGAAAGTGCAAC (((.(((....))).))), the folding enthalpy in data set [1] was -16.9 kcal/mol. The Tm in data set [2] stood at 33.5 °C.

On to GTTCCACGAAAGTGTAAC (((.(((....))).))), for which, in data set [1], the folding enthalpy is -26.2 kcal/mol. The Tm in data set [2] was determined as 38.4 °C.

As to GTTCCAGAAATGGAAC ((((((....)))))), the folding enthalpy in data set [1] was -32.2 kcal/mol. In addition, the Tm in data set [2] was 53.4 °C.

In the case of GTTCCAGGAAACTGAAAC (((.(((....))).))), in data set [1], the folding enthalpy is -19.4 kcal/mol. Besides, the Tm in data set [2] worked out at 30.4 °C.

Turning to GTTCCAGGAAACTGGGAC ((.((((....)))).)), in data set [1], the folding enthalpy was -27.6 kcal/mol. In addition, the Tm in data set [2] worked out at 49.3 °C.

Regarding GTTCCCCCGAAAGGGAAC (((..(((....)))))), the folding enthalpy in data set [1] was -34.7 kcal/mol. In addition, in data set [2], the Tm was 51.6 °C.

Regarding GTTCCCCGAAAGGGAAAC (((.(((....))).))), the folding enthalpy in data set [1] was -19.3 kcal/mol. For the same sequence, the Tm in data set [2] was 46.5 °C.

As to GTTCCCGAAAGGGATAAC ((((((....)))..))), in data set [1], the folding enthalpy was -10.2 kcal/mol. The Tm in data set [2] was 36.5 °C.

For the sequence GTTCCCGAAAGGGCAAC ((((((....))).))), in data set [1], the folding enthalpy was -14.7 kcal/mol. In addition, in data set [2], the Tm worked out at 40.4 °C.

Regarding GTTCCGGGAAACCAGAAC ((((.((....)).)))), in data set [1], the folding enthalpy was -31.7 kcal/mol. In data set [2], the Tm was found to be 38.7 °C.

Consider GTTCCGGGAAACCGGAAC (((((((....))))))), for which the folding enthalpy in data set [1] is -30.1 kcal/mol. In addition, in data set [2], the Tm came to 68.7 °C.

GTTCCGGGAAACCGGGAC ((.((((....)))).)): the folding enthalpy in data set [1] was -35.5 kcal/mol. Further, in data set [2], the Tm worked out at 57.4 °C.

Turning to GTTCCGGGAAACTGGGAC ((.((.(....).)).)), in data set [1], the folding enthalpy was -28.2 kcal/mol. Besides, the Tm in data set [2] stood at 41.4 °C.

For the sequence GTTCCTCGAAAGAGAAC (((.(((....)))))), the folding enthalpy in data set [1] was -24.1 kcal/mol. For the same sequence, in data set [2], the Tm amounted to 36.3 °C.

On to GTTCCTGGAAACAGGGAC ((.((((....)))).)), for which the folding enthalpy in data set [1] was -35.1 kcal/mol. Besides, the Tm in data set [2] was 50.8 °C.

With GTTCGACGAAAGTCTAAC (((.(((....))).))), the folding enthalpy in data set [1] was -24.8 kcal/mol. The Tm in data set [2] came to 42.5 °C.

For GTTCGAGCGAAAGCTAAC (((..(((....)))))), the folding enthalpy in data set [1] was -7.3 kcal/mol. The Tm in data set [2] came out at 24.6 °C.

As for GTTCGAGGAAACTCAAAC (((.(((....))).))), in data set [1], the folding enthalpy is -13.8 kcal/mol. For the same sequence, in data set [2], the Tm was found to be 31 °C.

GTTCGAGGAAACTCGGAC ((.((((....)))).)): in data set [1], the folding enthalpy is -40.9 kcal/mol. Moreover, in data set [2], the Tm was found to be 51.3 °C.

As for GTTCGCCCGAAAGGGAAC (((..(((....)))))), the folding enthalpy in data set [1] was -13.9 kcal/mol. Also, the Tm in data set [2] turned out to be 35.9 °C.

Consider GTTCGCCGAAAGGCTAAC (((.(((....))).))), for which the folding enthalpy in data set [1] is -19.6 kcal/mol. The Tm in data set [2] stood at 44.7 °C.

On to GTTCGCGAAAGCGCAAC ((((((....))).))), for which, in data set [1], the folding enthalpy is -13.9 kcal/mol. Moreover, the Tm in data set [2] was determined as 45.6 °C.

As for GTTCGCGAAAGCGCTAAC ((((((....)))..))), in data set [1], the folding enthalpy was -9.92 kcal/mol. Moreover, the Tm in data set [2] amounted to 25.1 °C.

Regarding GTTCGCGAAAGCGGAAC ((((((....))).))), the folding enthalpy in data set [1] was -17.6 kcal/mol. Also, in data set [2], the Tm was determined as 54.4 °C.

Regarding GTTCGCGAAAGCGTGAAC ((((((....)))..))), the folding enthalpy in data set [1] is -13 kcal/mol. Further, the Tm in data set [2] stood at 40.5 °C.

For GTTCGCGAAAGCGTTAAC ((((((....)))..))), in data set [1], the folding enthalpy is -10.9 kcal/mol. The Tm in data set [2] worked out at 27.8 °C.

As to GTTCGCGGAAACGCGAGC (.(((((....))))).), the folding enthalpy in data set [1] is -15.7 kcal/mol. The Tm in data set [2] is 59.2 °C.

As for GTTCGCGGAAACGCGGAC ((.((((....)))).)), the folding enthalpy in data set [1] is -26.6 kcal/mol. Moreover, the Tm in data set [2] amounted to 60.7 °C.

As for GTTCGGCGAAAGCCAAAC (((.(((....))).))), the folding enthalpy in data set [1] is -15.5 kcal/mol. In addition, the Tm in data set [2] came to 46.5 °C.

As for GTTCGGGGAAACTCGAAC (((((.(....).))))), the folding enthalpy in data set [1] was -30.8 kcal/mol. In addition, in data set [2], the Tm came out at 51.3 °C.

For GTTCGTGGAAACATGGAC ((.(.((....)).).)), the folding enthalpy in data set [1] is -16.1 kcal/mol. The Tm in data set [2] was 34.7 °C.

Consider GTTCTACGAAAGTAAAC (((.(((....)))))), for which, in data set [1], the folding enthalpy is -10.8 kcal/mol. For the same sequence, the Tm in data set [2] is 27.6 °C.

Consider GTTCTAGGAAACTAGAGC (.(((((....))))).), for which the folding enthalpy in data set [1] was -24.7 kcal/mol. Also, the Tm in data set [2] was found to be 35.6 °C.

For GTTCTCCGAAAGGACAAC (((.(((....))).))), the folding enthalpy in data set [1] is -15.6 kcal/mol. Also, in data set [2], the Tm was determined as 30 °C.

Take GTTCTCGAAAGAGAGAAC ((((((....)))..))): the folding enthalpy in data set [1] is -25.1 kcal/mol. For the same sequence, the Tm in data set [2] came out at 46.4 °C.

As for GTTCTCGAAAGAGCAAC ((((((....))).))), the folding enthalpy in data set [1] is -17 kcal/mol. In addition, the Tm in data set [2] stood at 32.7 °C.

Take GTTCTCGAAAGAGGTAAC ((((((....)))..))): the folding enthalpy in data set [1] is -8.25 kcal/mol. Moreover, in data set [2], the Tm came to 22.7 °C.

The values are drawn from the array DNA melting data of Ke et al. (doi:10.1101/2024.01.08.574731).
